Data as given in the EternaBench riboswitch data.

Test system: MS2 coat protein
Test: apparent Kd, MS2 coat protein; higher = weaker binding; RNA-MaP array; FMN 200 µM where present
How it was run: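 The apparent Kd comes from binding curves fitted cluster by cluster, filtered, and summarised as a median. Those curves followed SNAP-549-labelled MS2 coat protein from 0.7 or 1.5 nM, doubling to 3 µM, on Illumina sequencing-chip clusters where stalled E. coli RNA polymerase had transcribed the designs, without and then with constant ligand. The buffer was 100 mM Tris-HCl pH 7.5, 80 mM KCl, 4 mM MgCl2, BSA, DTT, yeast tRNA and Tween-20, and green signal was normalised to red-channel RNA signal and control-cluster median Fmax.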

[1] = designed as: OFF switch for flavin mononucleotide, no ligand
[2] = ligand present: flavin mononucleotide, designed as: OFF switch for flavin mononucleotide
[3] = designed as: ON switch for flavin mononucleotide, no ligand
[4] = ligand present: flavin mononucleotide, designed as: ON switch for flavin mononucleotide

| Sequence | apparent Kd [1] | apparent Kd [2] | apparent Kd [3] | apparent Kd [4] |
| --- | --- | --- | --- | --- |
| AACCAGUUGGUAGGAUAUGGUGCAGUGCUCGUACCAGAAGGACCAACAUGAGGAUCACCCAUGUUGGAAAGUCAACAUUAAUGA | 6.23 nM | 16.4 nM | – | – |
| AACCUAUUACAGAAGGCCAGCUACAUGAGGAUCACCCAUGUCGAGUCAUGGAGGAUAUGUAGUAAUUUACUCACAGAUGAGUGC | – | – | 25.8 nM | 5.31 nM |
| AACCUAUUACAGAAGGCCAGCUACAUGAGGAUCACCCAUGUCGAGUCAUGGAGGAUAUGUAGUAAUUUACUCGCAGAUAAGUGC | – | – | 22.6 nM | 4.45 nM |
| AACUACCCGUCAGGAUAUCGCCGUAGGUCCUCGGGUCUCGCCGUCAUACAUGAGGAUCACCCAUGUGAGAAGGGACGGGUUUCA | 20.9 nM | 136 nM | – | – |
| AACUAGCUAGGAUAUACAUGAGGAUCACCCAUGUAAAAAAAAAAAAAAAGAUUUAUAUGUAGAAGGAGCUAGUA | 40.1 nM | 65.8 nM | – | – |
| AACUCACAUGAGGAUCACCCAUGUGAGGAUAUAUUAAUAUGUAUGUUAUUAUGUAUUGAUAGAAGGCGCGUGAU | 46.3 nM | 49.1 nM | – | – |
| AACUGACAUGAGGAUCACCCAUGUCAGGAUAUGCUUCAUAAAAACAAACAAAAAUGAUGCAGAAGGGACAUGGA | 16.6 nM | 41.6 nM | – | – |
| AACUGCGCAUGAGGAUAUCCCGGACAUGAGGAUCACCCAUGUAAGCACAAGGGAGAAGGCAUGUGCCUCAAUUAGUUCCCACAA | – | – | 61.9 nM | 7.08 nM |
| AAGAAACAUGAGGAUCACCCAUGUGAGGAUAUGAAAAAGAAAAGAAAAGAAAGAAGAAUCAGAAGGCACAAAGC | 26 nM | 32.7 nM | – | – |
| AAGAAAGAAACAUAGGAUAUCAAGAAUAUAACAUGAGGAUCACCCAUGUAAAUACGAAAGUAUAAUGAGAAGGAUGGAUGAUCUUC | – | – | 93.7 nM | 89 nM |
| AAGAAAGAAACAUAGGAUAUCAAGGAUAUAACAUGAGGAUCACCCAUGUAAAUACGAAAGUAUAAUGAGAAGGAUGGAUGAUCUAC | – | – | 238 nM | 437 nM |
| AAGAAAGAAACGCAGGAUAUGCAAAACAAAACAUGAGGAUCACCCAUGUCAAACAAACAAACAAAGCAGAAGGGCGAAAGAAAGAA | – | – | 23.1 nM | 16.4 nM |
| AAGAAGAUAGGAUAUACGAGGAGAGGAGAGAAGAGGUGAGGACAUGAGGAUCACCCAUGUAGAAGGAUCAGGAA | 46.6 nM | 35.6 nM | – | – |
| AAGAAGUCAGGAUAUCCAUGGCGGCACUUGCGUGGUGGCGUGGAGAAGGGACAUGAGGAUCACCCAUGUAAAGG | 149 nM | 173 nM | – | – |
| AAGAAGUCAGGAUAUCCUGCUCGUCACUUGCGUGAUGAGUAGGAGAAGGGACAUGAGGAUCACCCAUGUAAAGC | 46.4 nM | 43.1 nM | – | – |
| AAGAAGUCAGGAUAUGCAUGGCGGGACUUGCGUCGUGGCGUGCAGAAGGGACAUGAGGAUCACCCAUGUGGAGG | 162 nM | 222 nM | – | – |
| AAGAGACAUCAGAAGGGAGCCCGAACGCACGGCUCAGGAUAUGAGAUCUUAUGUAGUACGACAUGAGGAUCACCCAUGUCCGCG | – | – | 36.2 nM | 8.27 nM |
| AAGAGGCUAGGAUAUACAUGAGGAUCACCCAUGUGAGGGCACGGCCGGCGCGUGGCCGGUAGAAGGAGUCAAAA | 21.3 nM | 22.6 nM | – | – |
| AAGAGUGCAGGAUAUACUUGUUAGGACGGUUGGAUGAUUUGACAUGAGGAUCACCCAUGUAGAAGGGCAGAGAG | 155 nM | 129 nM | – | – |

| Sequence | apparent Kd [1] | apparent Kd [2] | apparent Kd [3] | apparent Kd [4] |
| --- | --- | --- | --- | --- |
| AAGAUGCCUCCUGCUGGUGGGAGACAUGAGGAUCACCCAUGUCAGGAUAUCGGUUAAAGAGGACACGAGAAGGGACAGGAGUAC | 8.19 nM | 9.23 nM | – | – |
| AAGCAACAUGAGGAUCACCCAUGUAGCAGGGUCAGAGGAUAUUUGAGCUUGGCGAGGGUUAAAGAAGGUUGAUAUC | – | – | 38.8 nM | 43.6 nM |
| AAGCCCUGAGGAUAUCCCAACUCGCACAUGAGGAUCACCCAUGUCCUUCUCUGGGUUUCGGGAGAAGGCAGGUCUC | 348 nM | 161 nM | – | – |
| AAGCCUCUUGUCAGGAUAUCUGUCGGUCCUCCAAGAGAGAAGGGACAUGAGGAUCACCCAUGUAAGCCCAGGGA | 16.1 nM | 27.9 nM | – | – |
| AAGGAGUAAGGAUAUGCUGCUCGUCACUUGCGUGAUGAGUAGCAGAAGGUACAUGAGGAUCACCCAUGUAAAGA | 27.4 nM | 20.1 nM | – | – |
| AAGGAGUUAGGAUAUGCUGCUCGUCACUUGCGUGAUGAGUAGCAGAAGGGACAUGAGGAUCACCCAUGUAAAGA | 41.9 nM | 21.9 nM | – | – |
| AAGGAUAGAGGAUAUACAUAGAUACAGAUUCAUGUGGUCCUACAUGAGGAUCACCCAUGUAGAAGGCUAUCCUA | 240 nM | 56.8 nM | – | – |
| AAGGGUACUUUCGGAACGACAUGAGGAUCACCCAUGUAUACUGAGGAUAUCUACUACUAAGGACGGGAGAAGGCAGUGUAAUGU | 18 nM | 20.3 nM | – | – |
| AAGGUCAAGAUAGGAUAUGUUUCAUGAUAGAUAACAGAAGGAUCUAGAACAUGAGGAUCACCCAUGUGGCACAUAGAGUGGUGA | – | – | 429 nM | 441 nM |
| AAGUACCGGUGAGGAUAUUUUUAAUAGAACUUUAUGAUAUACAUGAGGAUCACCCAUGUUACUUUAAAGAAGGCAUCGGAUUAA | 18 nM | 14.8 nM | – | – |
| AAGUAGACGGUGAGGAUAUAGGUCGAACGACCGAUCUAGAAGGCACAUGAGGAUCACCCAUGUGGGUAACGUCG | 17.9 nM | 19.6 nM | – | – |
| AAGUAGAUCCGAGGAUAUACAAAGUGGAAUCGCUACAUGAGGAUCACCCAUGUAGAAGGCGGAUCUACAGGUACUAAAGUACCA | 8.01 nM | 68.3 nM | – | – |
| AAGUAGAUCCGAGGAUAUACAAUCCGGAAACGGUACAUGAGGAUCACCCAUGUAGAAGGCGGAUCUACAGGUACUAAAGUACCC | 5.61 nM | 8.06 nM | – | – |
| AAGUAGAUCCGAGGAUAUACAAUCCGGAAACGGUACAUGAGGAUCACCCAUGUAGAAGGCGGAUCUACAGGUACUAAAGUACCU | 5.58 nM | 7.98 nM | – | – |
| AAGUAGGUAGGAUAUACAUGGAUAUACAUUCAUGUGGACCUACAUGAGGAUCACCCAUGUAGAAGGACCUACAA | 34.8 nM | 64.2 nM | – | – |
| AAGUAUAGAGGAUAUAGUAGGUACAACAUGAGGAUCACCCAUGUUCUUCAUAACGUAUUUCUAGAAGGCUGAUAAA | 156 nM | 353 nM | – | – |
| AAGUAUAGAGGAUAUAGUGAGUACUACAUGAGGAUCACCCAUGUUCUUCGUUACGUAUUUCUAGAAGGCUGAUAAA | 105 nM | 248 nM | – | – |
| AAGUCAGCAGGAUAUGCGAUGGUGUACUAGGUAGUUUACCCACAUGAGGAUCACCCAUGUAGAAGGGCUGGCUA | 59.1 nM | 148 nM | – | – |
| AAGUCGACGGUGAGGAUAUCGGUUGAACGACAGAUCGAGAAGGCACAUGAGGAUCACCCAUGUGGGUAACGUCG | 19.3 nM | 31.8 nM | – | – |

| Sequence | apparent Kd [1] | apparent Kd [2] | apparent Kd [3] | apparent Kd [4] |
| --- | --- | --- | --- | --- |
| AAGUCGAGCGUGAGGAUAUCGUUUGAACGACAGAGCGAGAAGGCACAUGAGGAUCACCCAUGUGAUUAAGCUCG | 15.6 nM | 19.9 nM | – | – |
| AAGUCGAGUGUGAGGAUAUUGACCGGACGACCCAUCGAGAAGGCACAUGAGGAUCACCCAUGUGAUUCAGCUCA | 17 nM | 23 nM | – | – |
| AAGUGCAUAGGAUAUAUAUGGAUAUACAUUUAUGUAGAACUACAUGAGGAUCACCCAUGUAGAAGGAUGCAAUA | 21.5 nM | 36.8 nM | – | – |
| AAGUGUAUAGGAUAUGCGUGGAAAAGGUGUAUUCACCAGCGACAUGAGGAUCACCCAUGUAGAAGGGUAUGUAA | 94.6 nM | 54.5 nM | – | – |
| AAGUUUAACGAAGGAUAUGGUUACAUGAGGAUCACCCAUGUAUUUUUUGUGAUCUUGUUUAAGUUCCAGAAGGUCGUAUACAUA | 95.4 nM | 305 nM | – | – |
| AAUAAACACACAGGAUAUAGCAUCGACGUUGCGAACUUAGCGACGUCGAUGCUAGAAGGGUGAAAACAUGAGGAUCACCCAUGU | – | – | 73.3 nM | 19.2 nM |
| AAUAAACGCACAGGAUAUAGCAUCGACGUUGAGAACUUAAAGACGUCGAUGCUAGAAGGGUGAAAACAUGAGGAUCACCCAUGU | – | – | 87.6 nM | 18.7 nM |
| AAUAAACUCACAGGAUAUAGCAUCGUCGGUAUGAACUUAAAGACGACGAUGCUAGAAGGGUGACCACAUGAGGAUCACCCAUGU | – | – | 903 nM | 114 nM |
| AAUAACAGAGGAUAUACUAUUUUAUGUGUUUGUUGUUUUAAACAUGAGGAUCACCCAUGUAGAAGGCUGAAUGA | 22.8 nM | 27.6 nM | – | – |
| AAUAACAGAGGAUAUACUAUUUUAUGUGUUUGUUGUUUUGAACAUGAGGAUCACCCAUGUAGAAGGCUGAUUGA | 42.6 nM | 45.3 nM | – | – |
| AAUAACAGAGGAUAUACUGUUUUAUGUAUUUAUUAUUUUAAACAUGAGGAUCACCCAUGUAGAAGGCUGAAUGA | 23.8 nM | 22 nM | – | – |
| AAUAACAGAGGAUAUACUGUUUUAUGUGUUUAUUAUUUUGAACAUGAGGAUCACCCAUGUAGAAGGCUGAAUAA | 23.9 nM | 21 nM | – | – |
| AAUAACAGAGGAUAUACUGUUUUAUGUGUUUGUUGUUUUGAACAUGAGGAUCACCCAUGUAGAAGGCUGAGUAA | 29.1 nM | 25.9 nM | – | – |
| AAUAACAGAGGAUAUACUGUUUUAUGUGUUUGUUGUUUUGAACAUGAGGAUCACCCAUGUAGAAGGCUGAUUAA | 35.3 nM | 33.5 nM | – | – |
| AAUAAGCUAGGAUAUACAUGAGGAUCACCCAUGUGAGGGCACCGCCGGCGCGGGCCCGGUAGAAGGAGCAAUAA | 14.2 nM | 13.2 nM | – | – |
| AAUAAUAAUGUCAGGAUAUCUAGAGCCUCGGCUCUAGAGAAGGGACAUGAGGAUCACCCAUGUCACUCAAUAAU | 17.9 nM | 24.3 nM | – | – |
| AAUACAUGAGGAUCACCCAUGUGCAUUGUUUAAGAGGAAGCACAGGAUAUGCAGCCAAUCGGUUAGCAGAAGGGUGACUUCAAC | – | – | 85.2 nM | 81.6 nM |
| AAUAGGGUCGUAAUAGCUAGCACAUGAGGAUCACCCAUGUACAGAAGGCGAGCCAAGGCGGCAAUCGAGGAUAUGUAGCAGGGU | 19.5 nM | 29.9 nM | – | – |
